Screening results (PubChem)
bCat KO growth: beta-catenin-lacking colon tumor cell growth suppression; HCT116 beta-catenin knockout viability, CellTiter-Glo, 60 h; hits give low values; viability, % at 10 µM; hit rate 1.5% among 140,000; AID 818;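 active means viability at or under a set limit, the compound median less 4 SD, cut at about 6% in these data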
HUVEC inhibit: inhibitors of human endothelial cell proliferation; HUVEC proliferation, CellTiter-Glo luminescence, 72 h; hits give low values; hit rate 1.1% among 86,000; viability, % at 10 µM (by protocol); AID 648;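 active means viability at or below 30%; inactive means viability above 30%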
HCT116 PTEN-null: PTEN-deleted cell growth suppression; HCT116 PTEN-null viability, CellTiter-Glo, 60 h; hits give low values; viability, % at 10 µM; hit rate 1.2% among 140,000;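 active means viability at or below a set limit, 4 SD under the median of all tested compounds, cut at about 3.7% in these data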;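 further: PTEN knockout HCT116 line with beta catenin targeted HCT116 as companion control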
Fibroblast inh: blocks proliferation of human lung fibroblasts; LL 47 human lung fibroblast viability, ATP luminescence; hits give low values; viability, % at 10 µM; hit rate 1.1% among 85,000; AID 719;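 active means viability at or below 50% in the single dose screen; inactive means viability above 50%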;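 further: compound exposure lasted 72 h before the ATP readout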
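Assay system: human lung fibroblast line LL 47, low passage. Input: 1,150 fibroblasts seeded per well. Times: overnight cell rest, 72 h compound treatment at 37 °C. Evaluation: % viability of median cell-only signal. Technique: luminescent ATP detection, CellTiter-Glo. Control set: cell-only wells, no compound.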
H69AR growth 86K: blocks growth of human H69AR lung tumor cells. viability, % at 10 µM. hit rate 6% among 85,000. H69AR lung tumor viability, ATP luminescence, 72 h; hits give low values;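 active means viability at or below 40%; inactive means viability above 40%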;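 further: multidrug resistant small cell line overexpressing MRP-1 efflux transporter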
Phagocytosis inh: macrophage phagocytosis inhibition. J774A.1 macrophage IgG-bead phagocytosis, imaging. inhibition, % at 5 µM. hit rate 0.07% among 110,000;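 active means inhibition above the mean of the plate negative controls plus 5 SD, cut at about 13% in these data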;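 further: phagocytic index as fraction of beads internalized from green versus red external bead signal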
A number is an active result. This excerpt belongs to a sample that is enriched for hits.

How did CCOc1ccc(NC(=O)c2ccc(NC(=O)c3cn4c5c(c(N6CCN(C)CC6)c(F)cc5c3=O)OCC4C)cc2)cc1 (centres undefined) do in these assays?
bCat KO growth: 2.3; HCT116 PTEN-null: 2.2; Phagocytosis inh: inactive

What do the screens show for `O=C(N/C(=C\c1cccnc1)C(=O)N1CCOCC1)c1cccc(Br)c1`?
bCat KO growth: inactive; HCT116 PTEN-null: inactive; Phagocytosis inh: inactive

How did Cc1onc(-c2c(Cl)cccc2Cl)c1C(=O)N/N=C(\N)COc1ccc(Cl)cc1 do in these assays?
bCat KO growth: 5.9; HCT116 PTEN-null: inactive; Phagocytosis inh: inactive

Results for COCCn1c(-c2cccc([N+](=O)[O-])c2)nc2c1c(=O)[nH]c(=O)n2Cc1ccccc1 ?
bCat KO growth: inactive; HCT116 PTEN-null: inactive; Phagocytosis inh: inactive

How did CCOC(=O)CNC(=O)C(=O)c1c(O)[nH]c2ccccc12 do in these assays?
bCat KO growth: inactive; HUVEC inhibit: inactive; HCT116 PTEN-null: inactive; Fibroblast inh: 48; H69AR growth 86K: inactive; Phagocytosis inh: inactive

How did Cc1cc2ncn(C(=O)N3CCC(C)CC3)c2cc1C do in these assays?
bCat KO growth: 0.6; HUVEC inhibit: inactive; HCT116 PTEN-null: 0.7; Fibroblast inh: inactive; H69AR growth 86K: inactive

How did CC1CCN(C(=O)c2cc(F)c(F)cc2Cl)CC1 do in these assays?
bCat KO growth: inactive; HUVEC inhibit: inactive; HCT116 PTEN-null: inactive; Fibroblast inh: inactive; H69AR growth 86K: inactive

What do the screens show for `CC(C)CCn1c(Br)nc2c1c(=O)n(CC(N)=O)c(=O)n2C`?
bCat KO growth: inactive; HUVEC inhibit: inactive; HCT116 PTEN-null: inactive; Fibroblast inh: inactive; Phagocytosis inh: inactive

Results for CCCCCCCCC/C(=N\O)c1ccccn1 ?
bCat KO growth: 3.4; HUVEC inhibit: 5.4; HCT116 PTEN-null: inactive; Fibroblast inh: 36.1; H69AR growth 86K: inactive

Results for CCCCN(CCCC)c1nc2ccccc2nc1NS(=O)(=O)c1ccc(NC(C)=O)cc1 ?
bCat KO growth: inactive; HUVEC inhibit: inactive; HCT116 PTEN-null: inactive; Fibroblast inh: inactive; H69AR growth 86K: 12

How did O=C(NCCc1ccc(Cl)cc1)/C(=C/c1cccnc1)NC(=O)c1ccccc1 do in these assays?
bCat KO growth: inactive; HCT116 PTEN-null: inactive; Phagocytosis inh: inactive

How did CC1CCCC(n2c(=S)[nH]c3ccccc3c2=O)C1C (centres undefined) do in these assays?
bCat KO growth: inactive; HUVEC inhibit: inactive; HCT116 PTEN-null: inactive; Fibroblast inh: inactive; H69AR growth 86K: 22

Results for COc1ccccc1CC(=O)Nc1ccc(-c2noc(COc3cccc(C)c3C)n2)cc1 ?
bCat KO growth: inactive; HUVEC inhibit: inactive; HCT116 PTEN-null: inactive; Fibroblast inh: inactive; H69AR growth 86K: 38.1

What do the screens show for `CCc1c(C)[nH]c2nc3ccccc3n2c1=O`?
bCat KO growth: inactive; HUVEC inhibit: inactive; HCT116 PTEN-null: inactive; Fibroblast inh: inactive; H69AR growth 86K: inactive; Phagocytosis inh: inactive

What do the screens show for `CCC(=O)Nc1ccc(C(=O)N/N=C/c2ccc([N+](=O)[O-])cc2)cc1`?
bCat KO growth: inactive; HCT116 PTEN-null: inactive; Phagocytosis inh: inactive

How did CCOC(=O)CSC1=NC(=O)/C(=C/c2ccc(OC)cc2)S1 do in these assays?
bCat KO growth: inactive; HCT116 PTEN-null: inactive; Phagocytosis inh: inactive

How did CC1=C(C)CS(=O)N(c2ccc(S(N)(=O)=O)cc2)C1 (centres undefined) do in these assays?
bCat KO growth: inactive; HUVEC inhibit: inactive; HCT116 PTEN-null: inactive; Fibroblast inh: inactive; H69AR growth 86K: 12; Phagocytosis inh: inactive

Results for Cc1ccc(NC(=O)CSc2nnc(-c3n[nH]c4ccccc34)n2-c2ccccc2)c(C)c1 ?
bCat KO growth: inactive; HCT116 PTEN-null: inactive; Phagocytosis inh: inactive

How did O=C(NCCCn1ccnc1)C(=O)NCC1OCCCN1S(=O)(=O)c1ccccc1 (centres undefined) do in these assays?
bCat KO growth: inactive; HCT116 PTEN-null: inactive; Phagocytosis inh: inactive

What do the screens show for `CCCC(C)NC(=O)COc1ccc(S(=O)(=O)c2ccc(OCC(=O)NC(C)CCC)cc2)cc1` (centres undefined)?
bCat KO growth: inactive; HCT116 PTEN-null: inactive; Phagocytosis inh: inactive
